Test [1] addresses T1, MAP kinase-interacting serine/threonine-protein kinase 1 (Homo sapiens, UniProt Q9BUB5). The experiment in a line: Inhibition of MNK1.
Target sequence in this assay (Q9BUB5 whole entry): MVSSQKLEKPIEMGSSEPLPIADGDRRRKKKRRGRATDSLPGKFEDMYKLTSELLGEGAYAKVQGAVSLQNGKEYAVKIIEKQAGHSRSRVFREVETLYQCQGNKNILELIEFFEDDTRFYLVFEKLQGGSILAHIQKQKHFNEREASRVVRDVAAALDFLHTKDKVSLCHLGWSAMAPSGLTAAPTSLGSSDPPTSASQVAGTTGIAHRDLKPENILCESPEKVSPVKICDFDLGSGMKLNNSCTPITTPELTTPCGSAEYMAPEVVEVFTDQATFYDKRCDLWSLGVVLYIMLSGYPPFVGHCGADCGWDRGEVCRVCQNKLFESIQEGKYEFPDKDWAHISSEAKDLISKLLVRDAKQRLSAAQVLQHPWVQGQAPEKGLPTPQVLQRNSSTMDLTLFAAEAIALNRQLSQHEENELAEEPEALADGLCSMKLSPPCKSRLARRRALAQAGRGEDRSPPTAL
The target in test [2] is T2, MAP kinase-interacting serine/threonine-protein kinase 2 (Homo sapiens, UniProt Q9HBH9). In words: Inhibition of MNK2.
The target in test [3] is T1, MAP kinase-interacting serine/threonine-protein kinase 1. The experiment in a line: Inhibition of MNK1 at 5 uM. The procedure, abridged:
(§1)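 Recombinant MNK1 (4 μg/mL) or MNK2 (0.7 μg/mL) final. Reaction contained 100 μM ATP and 300 μM eIF4E-derived peptide, run 60 min at 30 °C. ADP was detected by resorufin fluorescence. Tested at 5 μM in duplicate.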
Target sequence in this assay (Q9BUB5 whole entry, looked up): as the sequence (Q9BUB5 whole entry) above

Test [4] deals with RAC-alpha serine/threonine-protein kinase (Homo sapiens) (UniProt P31749). In words: Inhibition of AKT1 at 5 uM. Put shortly:
(§2)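 Single-concentration panel run at an outside kinase screening provider. The compound was tested at 5 μM in duplicate.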

Test [5] has as its target NUAK family SNF1-like kinase 1 (Homo sapiens) (UniProt O60285). In words: Inhibition of ARK5 at 5 uM. Put shortly:
as §2

The subject of test [6] is Serine/threonine-protein kinase B-raf (Homo sapiens), P15056 [V600E]. In words: Inhibition of B-RAFV600E at 5 uM. The procedure, abridged:
as §2

Test [7] addresses Casein kinase I isoform alpha (Homo sapiens) (UniProt P48729). In words: Inhibition of CK1alpha1 at 5 uM. The procedure, abridged: as §2
Test [8] has as its target Dual specificity tyrosine-phosphorylation-regulated kinase 1A (Homo sapiens) (UniProt Q13627). The experiment in a line: Inhibition of DYRK1A at 5 uM. The procedure, abridged:
as §2

In test [9] the target is Epidermal growth factor receptor (Homo sapiens) (UniProt P00533). In words: Inhibition of EGFR at 5 uM. Put shortly: as §2
Test [10] deals with Mitogen-activated protein kinase 3 (Homo sapiens) (UniProt P27361). In words: Inhibition of ERK1 at 5 uM. Put shortly:
as §2

In test [11] the target is Focal adhesion kinase 1 (Homo sapiens) (UniProt Q05397). The experiment in a line: Inhibition of FAK at 5 uM. Put shortly:
as §2

For test [12], the target named is Fibroblast growth factor receptor 1 (Homo sapiens) (UniProt P11362). In words: Inhibition of FGFR1 at 5 uM. The procedure, abridged: as §2
The target of test [13] is Receptor-type tyrosine-protein kinase FLT3 (Homo sapiens) (UniProt P36888). In words: Inhibition of FLT3 at 5 uM. The procedure, abridged:
as §2

For test [14], the target named is Insulin-like growth factor 1 receptor (Homo sapiens) (UniProt P08069). The experiment in a line: Inhibition of IGF1R at 5 uM. Put shortly:
as §2

Test [15] concerns the target Inhibitor of nuclear factor kappa-B kinase subunit beta (Homo sapiens) (UniProt O14920). The experiment in a line: Inhibition of IKK-beta at 5 uM. The procedure, abridged:
as §2

The target in test [16] is Tyrosine-protein kinase JAK2 (Homo sapiens) (UniProt O60674). In words: Inhibition of JAK2 at 5 uM. The procedure, abridged:
as §2

Test [17] addresses Mast/stem cell growth factor receptor Kit (Homo sapiens) (UniProt P10721). The experiment in a line: Inhibition of KIT at 5 uM. Put shortly: as §2
In test [18] the target is Dual specificity mitogen-activated protein kinase kinase 1 (Homo sapiens) (UniProt Q02750). The experiment in a line: Inhibition of MEK1 at 5 uM. The procedure, abridged: as §2
Test [19] has as its target Hepatocyte growth factor receptor (Homo sapiens) (UniProt P08581). The experiment in a line: Inhibition of MET at 5 uM. Put shortly: as §2
In test [20] the target is Serine/threonine-protein kinase 4 (Homo sapiens) (UniProt Q13043). In words: Inhibition of MST1 at 5 uM. The procedure, abridged:
as §2

For test [21], the target named is Mitogen-activated protein kinase 14 (Homo sapiens) (UniProt Q16539). The experiment in a line: Inhibition of p38alpha at 5 uM. The procedure, abridged:
as §2

Test [22] deals with Platelet-derived growth factor receptor alpha (Homo sapiens) (UniProt P16234). In words: Inhibition of PDGFRalpha at 5 uM. The procedure, abridged: as §2
For test [23], the target named is Serine/threonine-protein kinase pim-1 (Homo sapiens) (UniProt P11309). The experiment in a line: Inhibition of PIM1 at 5 uM. The procedure, abridged: as §2
Chain of Serine/threonine-protein kinase pim-1 (Homo sapiens) (P11309 whole entry, looked up): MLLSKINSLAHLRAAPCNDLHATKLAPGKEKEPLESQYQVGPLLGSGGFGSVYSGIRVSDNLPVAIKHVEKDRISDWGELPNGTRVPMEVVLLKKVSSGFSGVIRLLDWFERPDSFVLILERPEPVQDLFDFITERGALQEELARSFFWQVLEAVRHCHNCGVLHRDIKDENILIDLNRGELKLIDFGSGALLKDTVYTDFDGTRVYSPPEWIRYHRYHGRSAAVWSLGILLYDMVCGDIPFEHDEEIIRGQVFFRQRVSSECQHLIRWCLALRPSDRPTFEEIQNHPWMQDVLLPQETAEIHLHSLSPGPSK
Test [24] has as its target Serine/threonine-protein kinase pim-2 (Homo sapiens) (UniProt Q9P1W9). In words: Inhibition of PIM2 at 5 uM. The procedure, abridged:
as §2

The target of test [25] is Ribosomal protein S6 kinase alpha-1 (Homo sapiens) (UniProt Q15418). The experiment in a line: Inhibition of RPS6KA1 at 5 uM. The procedure, abridged: as §2
Test [26] concerns the target Serine/threonine-protein kinase Sgk1 (Homo sapiens) (UniProt O00141). In words: Inhibition of SGK1 at 5 uM. Put shortly:
as §2

In test [27] the target is 3-phosphoinositide-dependent protein kinase 1 (Homo sapiens) (UniProt O15530). In words: Inhibition of PDK1 at 5 uM.
Test [28] has as its target T2, MAP kinase-interacting serine/threonine-protein kinase 2. The experiment in a line: Inhibition of MNK2 at 5 uM. Put shortly: as §1

Among the data in ChEMBL document CHEMBL1240515, “Discovery of mitogen-activated protein kinase-interacting kinase 1 inhibitors by a comprehensive fragment-oriented virtual screening approach” (J Med Chem, 2010) are IC50 and inhibition values, retold here.

Chain of Mitogen-activated protein kinase 3 (Homo sapiens) (P27361 whole entry): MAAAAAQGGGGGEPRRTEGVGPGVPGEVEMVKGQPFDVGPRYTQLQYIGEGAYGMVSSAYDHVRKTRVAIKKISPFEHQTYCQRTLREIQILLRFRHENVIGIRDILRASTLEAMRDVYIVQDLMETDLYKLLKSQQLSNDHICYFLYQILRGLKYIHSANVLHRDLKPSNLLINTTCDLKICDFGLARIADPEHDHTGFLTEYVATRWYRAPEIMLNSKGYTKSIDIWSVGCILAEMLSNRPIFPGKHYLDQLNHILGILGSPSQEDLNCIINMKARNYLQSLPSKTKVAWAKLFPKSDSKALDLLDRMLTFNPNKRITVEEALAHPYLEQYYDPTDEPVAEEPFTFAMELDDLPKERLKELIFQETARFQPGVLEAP
Chain of Serine/threonine-protein kinase pim-2 (Homo sapiens) (Q9P1W9 whole entry, looked up): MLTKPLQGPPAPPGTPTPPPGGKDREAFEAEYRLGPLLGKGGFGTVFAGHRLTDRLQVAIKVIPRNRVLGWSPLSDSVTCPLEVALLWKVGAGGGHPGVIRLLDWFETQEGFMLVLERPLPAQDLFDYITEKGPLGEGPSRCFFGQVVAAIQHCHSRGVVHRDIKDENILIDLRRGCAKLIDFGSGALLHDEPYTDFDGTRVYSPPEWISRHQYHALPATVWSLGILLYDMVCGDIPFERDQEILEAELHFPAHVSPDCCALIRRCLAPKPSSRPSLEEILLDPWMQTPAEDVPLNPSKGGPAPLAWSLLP
Chain of Insulin-like growth factor 1 receptor (Homo sapiens) (P08069 31-736 limits assumed): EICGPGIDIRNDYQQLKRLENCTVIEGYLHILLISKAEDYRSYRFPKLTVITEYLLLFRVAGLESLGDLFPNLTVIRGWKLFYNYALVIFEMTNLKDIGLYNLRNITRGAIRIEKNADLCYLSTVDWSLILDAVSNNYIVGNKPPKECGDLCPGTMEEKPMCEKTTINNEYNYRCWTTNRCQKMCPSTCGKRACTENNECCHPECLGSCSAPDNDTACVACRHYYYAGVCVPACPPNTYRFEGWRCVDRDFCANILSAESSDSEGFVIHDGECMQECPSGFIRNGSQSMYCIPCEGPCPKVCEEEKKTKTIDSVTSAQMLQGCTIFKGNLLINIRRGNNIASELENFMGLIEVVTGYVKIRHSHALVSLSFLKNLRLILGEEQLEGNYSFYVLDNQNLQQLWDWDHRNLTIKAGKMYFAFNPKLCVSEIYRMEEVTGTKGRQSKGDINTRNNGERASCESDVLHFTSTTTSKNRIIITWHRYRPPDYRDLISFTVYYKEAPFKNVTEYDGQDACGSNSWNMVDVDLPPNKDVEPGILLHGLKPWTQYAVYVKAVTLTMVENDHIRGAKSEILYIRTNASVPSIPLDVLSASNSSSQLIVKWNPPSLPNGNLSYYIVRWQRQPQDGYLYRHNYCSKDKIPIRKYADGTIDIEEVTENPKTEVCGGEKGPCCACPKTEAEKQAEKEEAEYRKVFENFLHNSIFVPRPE
Chain of Insulin-like growth factor 1 receptor (Homo sapiens) (P08069 741-1367 limits assumed): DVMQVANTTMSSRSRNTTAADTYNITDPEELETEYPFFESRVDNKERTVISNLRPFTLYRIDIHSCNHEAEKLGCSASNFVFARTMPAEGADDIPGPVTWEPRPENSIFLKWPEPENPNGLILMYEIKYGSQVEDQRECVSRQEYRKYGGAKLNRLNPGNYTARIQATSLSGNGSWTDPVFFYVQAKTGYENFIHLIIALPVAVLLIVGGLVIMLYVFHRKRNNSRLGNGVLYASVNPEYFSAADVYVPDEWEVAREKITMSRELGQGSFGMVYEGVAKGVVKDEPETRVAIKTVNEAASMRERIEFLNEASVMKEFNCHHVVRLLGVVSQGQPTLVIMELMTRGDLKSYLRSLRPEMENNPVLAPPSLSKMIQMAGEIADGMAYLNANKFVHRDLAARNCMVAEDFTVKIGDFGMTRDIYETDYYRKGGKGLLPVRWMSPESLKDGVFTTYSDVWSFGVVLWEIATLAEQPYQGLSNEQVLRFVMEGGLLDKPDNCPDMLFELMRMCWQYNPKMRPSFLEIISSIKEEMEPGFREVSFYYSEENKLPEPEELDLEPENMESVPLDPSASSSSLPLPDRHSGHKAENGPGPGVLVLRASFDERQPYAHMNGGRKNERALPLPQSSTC
Chain of Receptor-type tyrosine-protein kinase FLT3 (Homo sapiens) (P36888 whole entry): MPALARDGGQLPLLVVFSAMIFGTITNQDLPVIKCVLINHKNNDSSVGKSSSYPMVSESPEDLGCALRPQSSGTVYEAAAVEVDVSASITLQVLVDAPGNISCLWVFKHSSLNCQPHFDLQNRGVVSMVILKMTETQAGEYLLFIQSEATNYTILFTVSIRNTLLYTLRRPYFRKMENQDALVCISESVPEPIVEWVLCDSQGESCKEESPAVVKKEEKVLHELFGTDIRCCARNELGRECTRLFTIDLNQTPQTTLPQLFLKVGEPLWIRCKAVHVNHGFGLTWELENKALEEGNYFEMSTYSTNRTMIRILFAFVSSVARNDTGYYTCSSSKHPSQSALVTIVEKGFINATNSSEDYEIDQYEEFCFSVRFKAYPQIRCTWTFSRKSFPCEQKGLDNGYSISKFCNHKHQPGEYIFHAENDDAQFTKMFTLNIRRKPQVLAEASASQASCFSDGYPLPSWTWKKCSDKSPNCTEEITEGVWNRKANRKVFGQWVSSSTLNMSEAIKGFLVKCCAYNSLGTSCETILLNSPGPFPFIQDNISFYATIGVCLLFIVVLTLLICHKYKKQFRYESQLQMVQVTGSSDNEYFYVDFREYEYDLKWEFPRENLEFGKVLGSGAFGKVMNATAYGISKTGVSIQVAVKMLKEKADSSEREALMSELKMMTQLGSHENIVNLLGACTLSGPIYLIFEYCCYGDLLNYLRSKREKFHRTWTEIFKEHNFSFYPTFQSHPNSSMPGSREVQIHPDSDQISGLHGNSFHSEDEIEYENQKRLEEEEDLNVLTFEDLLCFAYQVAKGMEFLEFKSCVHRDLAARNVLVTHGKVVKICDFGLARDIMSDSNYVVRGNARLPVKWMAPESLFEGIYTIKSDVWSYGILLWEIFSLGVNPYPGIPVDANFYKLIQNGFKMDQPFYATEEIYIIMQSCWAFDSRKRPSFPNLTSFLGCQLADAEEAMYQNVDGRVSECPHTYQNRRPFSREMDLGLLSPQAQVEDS
Chain of NUAK family SNF1-like kinase 1 (Homo sapiens) (O60285 whole entry): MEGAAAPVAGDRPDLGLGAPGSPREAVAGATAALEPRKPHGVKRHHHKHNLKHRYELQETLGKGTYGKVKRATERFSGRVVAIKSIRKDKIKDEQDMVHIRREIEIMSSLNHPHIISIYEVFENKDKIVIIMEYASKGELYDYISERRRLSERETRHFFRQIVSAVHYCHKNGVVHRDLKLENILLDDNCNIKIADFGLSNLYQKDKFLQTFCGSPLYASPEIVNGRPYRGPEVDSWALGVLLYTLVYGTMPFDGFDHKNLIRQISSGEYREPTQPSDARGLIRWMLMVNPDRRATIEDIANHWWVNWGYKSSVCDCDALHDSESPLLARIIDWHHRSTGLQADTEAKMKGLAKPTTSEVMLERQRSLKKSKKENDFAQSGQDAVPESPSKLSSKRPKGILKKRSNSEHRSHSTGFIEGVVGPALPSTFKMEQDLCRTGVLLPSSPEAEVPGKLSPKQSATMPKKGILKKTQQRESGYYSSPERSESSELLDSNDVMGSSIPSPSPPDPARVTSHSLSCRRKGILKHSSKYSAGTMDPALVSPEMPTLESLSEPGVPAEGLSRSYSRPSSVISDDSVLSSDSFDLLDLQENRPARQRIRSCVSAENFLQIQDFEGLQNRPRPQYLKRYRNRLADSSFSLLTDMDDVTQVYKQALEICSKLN
Chain of Mitogen-activated protein kinase 14 (Homo sapiens) (Q16539 whole entry): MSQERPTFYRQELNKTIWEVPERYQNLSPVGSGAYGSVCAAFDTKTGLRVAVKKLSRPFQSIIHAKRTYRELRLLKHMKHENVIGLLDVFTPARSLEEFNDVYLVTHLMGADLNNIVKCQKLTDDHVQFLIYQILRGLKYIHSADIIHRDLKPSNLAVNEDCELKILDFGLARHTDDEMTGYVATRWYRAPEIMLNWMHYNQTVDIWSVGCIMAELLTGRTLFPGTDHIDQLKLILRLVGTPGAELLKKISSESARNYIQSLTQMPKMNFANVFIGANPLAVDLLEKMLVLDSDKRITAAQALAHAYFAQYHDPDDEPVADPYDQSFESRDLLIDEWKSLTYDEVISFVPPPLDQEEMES

Consider `COc1cc2ncnc(Nc3cccc(Br)c3)c2cc1OC`, for which the midpoint of inhibition in test [1], the IC50, lay at 0.63 µM. Still for that read-out and setting: under `c1ccc(-c2cnc3ccc(NCCc4ccccn4)nn23)cc1` stands 4.28 µM. On the same count and under the same terms, under `NC(=O)c1ccc(-c2cc(-c3ccccc3)cnc2N)cc1` stands 5.15 µM; under `CNc1ccc2ncc(-c3cccc(O)c3)n2n1`, 1.53 µM; under `COc1cc2ncnc(Nc3cc(Br)c(O)c(Br)c3)c2cc1OC`, 0.12 µM.

For `c1cnn2c(-c3ccncc3)cnc2c1`, it took 3.8 µM to reach half-maximal inhibition in [1] (IC50). `CNc1ccc2ncc(-c3ccc(F)cc3)n2n1` gave an IC50 in test [1] of 4.05 µM. As for `Clc1ccc(Nc2ncnc3[nH]ncc23)cc1`, the IC50 in [1] worked out at 0.58 µM. For the compound `OCCCNc1ccc2ncc(-c3ccccc3F)n2n1`, half-maximal inhibition in test [1] (IC50) required 3.24 µM. `c1cc(-c2cc(C3CCNCC3)[nH]n2)ccn1`: the concentration for half-maximal inhibition (IC50) in test [1] worked out at 0.646 µM; in test [2] it was 0.575 µM. `COCCNc1ccc2ncc(-c3ccc(Cl)cc3)n2n1`: the 50% inhibitory concentration (IC50) in test [1] came to 1.62 µM. The same measure, in the same setting: under `Fc1ccc(Nc2ncnc3[nH]cnc23)cc1` stands 1.03 µM. `Fc1cccc(Nc2ncnc3n[nH]cc23)c1` showed an IC50 in [1] of 1.09 µM. Regarding `COCCNc1ccc2ncc(-c3ccc(F)cc3)n2n1`, half-maximal inhibition in test [1] (IC50) was put at 4.09 µM. Still for that read-out and setting: under `O=c1[nH]cnc2cc3n[nH]cc3cc12` stands 8.17 µM. On the same count and under the same terms, under `COc1cc2ncnc(Nc3cccc(Cl)c3)c2cc1OC` [TYRPHOSTIN AG-1478] stands 0.53 µM; under `c1cc(-c2cnc3sc(NCC4CC4)nn23)ccn1`, 1.71 µM; under `CC(C)CNc1nn2c(-c3ccncc3)cnc2s1`, 6.18 µM. On the same count and under the same terms, the result for `CNc1cc2c(Nc3cccc(Br)c3)ncnc2cn1` reads 1.7 µM; that for `c1ccc2cc(Nc3ncnc4[nH]ncc34)ccc2c1`, 1.35 µM.

In the case of `c1cc(-c2cc(C3CCNCC3)n[nH]2)ccn1`, the inhibition in test [3] is 87%; in test [4] it was 0%; in [5] it was 3%; in test [6] it was 9%; in [7] it was 10%; in test [8], 0%. Further, the inhibition in test [9] is 1%; in test [10], 0%; in test [11], 15%; in test [12], 8%; in test [13] it was 0%; in test [14], 3%. Also, the inhibition amounted to 6% in [15]; 0% in test [16]; 7% in test [17]; 5% in test [18]; 1% in test [19]; 0% in test [20]. The inhibition in [21] came out at 2%; in [22], 1%; in [23], 4%; in test [24], 1%; in [25], 11%; in test [26], 7%. The same compound registered an inhibition in test [27] of 0%.

For `OCCNc1ccc2ncc(-c3ccc(Cl)cc3)n2n1`, it took 2.93 µM to reach half-maximal inhibition in [1] (IC50).

For the compound `CCNc1nc(C)c(-c2ccnc(Nc3ccc(N4CCNCC4)cc3)n2)s1`, the inhibition in test [3] was found to be 97%; in test [28], 80%. In test [1], `Brc1ccc(Nc2ncnc3[nH]ncc23)cc1` gave an IC50 of 1.56 µM.

As to `Brc1cccc(Nc2ncnc3cc4nc[nH]c4cc23)c1`, in test [1], the midpoint of inhibition, the IC50, lay at 2.8 µM. With `COC(=O)c1ccc(Nc2[nH]cnc3ncnc2-3)cc1`, the IC50 in test [1] was 0.85 µM. Regarding `OCCCNc1ccc2ncc(-c3ccc(F)cc3)n2n1`, in [1], the IC50 is 2.41 µM.

In the case of `NC(=O)c1ccc(Nc2ncnc3[nH]cnc23)cc1`, the IC50 in test [1] was found to be 0.16 µM.
